Results taken from ChEMBL document CHEMBL1255475, “Mutant prevention concentrations of four carbapenems against gram-negative rods” (2010).
In brackets after ≈: the same amount, converted by molar mass.

Legend:
Type in all cases: functional
[1] = system: Acinetobacter baumannii; assay: Antibacterial activity against Acinetobacter baumannii A890 assessed as mutant prevention concentration after overnight incubation
[2] = system: Pseudomonas aeruginosa; assay: Antibacterial activity against Pseudomonas aeruginosa P358 assessed as mutant prevention concentration after overnight incubation
[3] = system: Klebsiella pneumoniae; assay: Antibacterial activity against beta-lactamase-positive ESBL-negative Klebsiella pneumoniae E509 assessed as mutant prevention concentration after overnight incubation
How it was run: (§1)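 Overnight growth on blood trypticase soy agar (35°C, air) was resuspended in 0.9% saline and counted on drug-free Mueller-Hinton agar. […] Colonies were retested by agar dilution to confirm mutants. MPC was the lowest concentration preventing resistant-mutant growth.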

[4] = system: Escherichia coli; assay: Antibacterial activity against beta-lactamase-negative Escherichia coli E348 assessed as mutant prevention concentration after overnight incubation
[5] = system: Pseudomonas aeruginosa; assay: Antibacterial activity against Pseudomonas aeruginosa P376 assessed as mutant prevention concentration after overnight incubation
[6] = system: Pseudomonas aeruginosa; assay: Antibacterial activity against Pseudomonas aeruginosa P353 assessed as mutant prevention concentration after overnight incubation
[7] = system: Pseudomonas aeruginosa; assay: Antibacterial activity against Pseudomonas aeruginosa P332 assessed as mutant prevention concentration after overnight incubation
[8] = system: Escherichia coli; assay: Antibacterial activity against beta-lactamase-positive ESBL-positive Escherichia coli E450 assessed as mutant prevention concentration after overnight incubation; how it was run: as §1
[9] = system: Pseudomonas aeruginosa; assay: Antibacterial activity against Pseudomonas aeruginosa P328 assessed as mutant prevention concentration after overnight incubation
[10] = system: Klebsiella pneumoniae; assay: Antibacterial activity against beta-lactamase-negative Klebsiella pneumoniae E419 assessed as mutant prevention concentration after overnight incubation; how it was run: as §1
[11] = system: Pseudomonas aeruginosa; assay: Antibacterial activity against Pseudomonas aeruginosa P363 assessed as mutant prevention concentration after overnight incubation
[12] = system: Escherichia coli; assay: Antibacterial activity against beta-lactamase-positive ESBL-negative Escherichia coli E437 assessed as mutant prevention concentration after overnight incubation; how it was run: as §1
[13] = system: Escherichia coli; assay: Antibacterial activity against beta-lactamase-negative Escherichia coli E408 assessed as mutant prevention concentration after overnight incubation
[14] = system: Klebsiella pneumoniae; assay: Antibacterial activity against beta-lactamase-positive ESBL-negative Klebsiella pneumoniae E474 assessed as mutant prevention concentration after overnight incubation; how it was run: as §1
[15] = system: Escherichia coli; assay: Antibacterial activity against beta-lactamase-negative Escherichia coli E425 assessed as mutant prevention concentration after overnight incubation
[16] = system: Klebsiella pneumoniae; assay: Antibacterial activity against beta-lactamase-negative Klebsiella pneumoniae E359 assessed as mutant prevention concentration after overnight incubation
[17] = system: Klebsiella pneumoniae; assay: Antibacterial activity against beta-lactamase-positive ESBL-negative Klebsiella pneumoniae E511 assessed as mutant prevention concentration after overnight incubation; how it was run: as §1
[18] = system: Escherichia coli; assay: Antibacterial activity against beta-lactamase-positive ESBL-negative Escherichia coli E412 assessed as mutant prevention concentration after overnight incubation; how it was run: as §1
[19] = system: Escherichia coli; assay: Antibacterial activity against beta-lactamase-positive ESBL-negative Escherichia coli E483 assessed as mutant prevention concentration after overnight incubation; how it was run: as §1
[20] = system: Acinetobacter baumannii; assay: Antibacterial activity against Acinetobacter baumannii A849 assessed as mutant prevention concentration after overnight incubation
[21] = system: Acinetobacter baumannii; assay: Antibacterial activity against Acinetobacter baumannii A928 assessed as mutant prevention concentration after overnight incubation
[22] = system: Klebsiella pneumoniae; assay: Antibacterial activity against beta-lactamase-positive ESBL-positive Klebsiella pneumoniae E478 assessed as mutant prevention concentration after overnight incubation; how it was run: as §1
[23] = system: Klebsiella pneumoniae; assay: Antibacterial activity against beta-lactamase-positive ESBL-negative Klebsiella pneumoniae E480 assessed as mutant prevention concentration after overnight incubation; how it was run: as §1
[24] = system: Acinetobacter baumannii; assay: Antibacterial activity against Acinetobacter baumannii A908 assessed as mutant prevention concentration after overnight incubation
[25] = system: Escherichia coli; assay: Antibacterial activity against beta-lactamase-negative Escherichia coli E346 assessed as mutant prevention concentration after overnight incubation
[26] = system: Pseudomonas aeruginosa; assay: Antibacterial activity against Pseudomonas aeruginosa P335 assessed as mutant prevention concentration after overnight incubation
[27] = system: Escherichia coli; assay: Antibacterial activity against beta-lactamase-positive ESBL-positive Escherichia coli E460 assessed as mutant prevention concentration after overnight incubation; how it was run: as §1
[28] = system: Klebsiella pneumoniae; assay: Antibacterial activity against beta-lactamase-positive ESBL-negative Klebsiella pneumoniae E474 incubated up to 7 days by agar dilution method; conditions: E474, 168 h
[29] = system: Klebsiella pneumoniae; assay: Antibacterial activity against beta-lactamase-positive ESBL-positive Klebsiella pneumoniae E478 incubated up to 7 days by agar dilution method; conditions: E478, 168 h
[30] = system: Escherichia coli; assay: Antibacterial activity against beta-lactamase-negative Escherichia coli E348 incubated up to 7 days by agar dilution method; conditions: E348, 168 h
[31] = system: Klebsiella pneumoniae; assay: Antibacterial activity against beta-lactamase-negative Klebsiella pneumoniae E362 incubated up to 7 days by agar dilution method; conditions: E362, 168 h
[32] = system: Klebsiella pneumoniae; assay: Antibacterial activity against beta-lactamase-negative Klebsiella pneumoniae E420 incubated up to 7 days by agar dilution method; conditions: E420, 168 h
How it was run: (§2)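 MIC by CLSI agar dilution, with quality-control strains in each run. Beta-lactamase status was set by 30 μg cefazolin Kirby-Bauer disk diffusion. ESBL status was set by cefotaxime and ceftazidime disks (30 μg) with and without clavulanic acid (10 μg).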

[33] = system: Klebsiella pneumoniae; assay: Antibacterial activity against beta-lactamase-negative Klebsiella pneumoniae E359 incubated up to 7 days by agar dilution method; conditions: E359, 168 h
[34] = system: Klebsiella pneumoniae; assay: Antibacterial activity against beta-lactamase-negative Klebsiella pneumoniae E418 incubated up to 7 days by agar dilution method; conditions: E418, 168 h
[35] = system: Klebsiella pneumoniae; assay: Antibacterial activity against beta-lactamase-positive ESBL-positive Klebsiella pneumoniae E476 incubated up to 7 days by agar dilution method; conditions: E476, 168 h
[36] = system: Klebsiella pneumoniae; assay: Antibacterial activity against beta-lactamase-positive ESBL-negative Klebsiella pneumoniae E511 incubated up to 7 days by agar dilution method; conditions: E511, 168 h
[37] = system: Escherichia coli; assay: Antibacterial activity against beta-lactamase-positive ESBL-negative Escherichia coli E412 incubated up to 7 days by agar dilution method; conditions: E412, 168 h; how it was run: as §2
[38] = system: Escherichia coli; assay: Antibacterial activity against beta-lactamase-positive ESBL-negative Escherichia coli E483 […] by agar dilution method
[39] = system: Escherichia coli; assay: Antibacterial activity against beta-lactamase-negative Escherichia coli E350 […] by agar dilution method
[40] = system: Klebsiella pneumoniae; assay: Antibacterial activity against beta-lactamase-negative Klebsiella pneumoniae E360 incubated up to 7 days by agar dilution method; conditions: E360, 168 h
[41] = system: Escherichia coli; assay: Antibacterial activity against beta-lactamase-positive ESBL-positive Escherichia coli E451 incubated up to 7 days by agar dilution method; conditions: E451, 168 h; how it was run: as §2
[42] = system: Escherichia coli; assay: Antibacterial activity against beta-lactamase-negative Escherichia coli E409 […] by agar dilution method
[43] = system: Klebsiella pneumoniae; assay: Antibacterial activity against beta-lactamase-positive ESBL-negative Klebsiella pneumoniae E480 incubated up to 7 days by agar dilution method; conditions: E480, 168 h
[44] = system: Klebsiella pneumoniae; assay: Antibacterial activity against beta-lactamase-negative Klebsiella pneumoniae E357 incubated up to 7 days by agar dilution method; conditions: E357, 168 h
[45] = system: Escherichia coli; assay: Antibacterial activity against beta-lactamase-positive ESBL-negative Escherichia coli E415 incubated up to 7 days by agar dilution method; conditions: E415, 168 h; how it was run: as §2
[46] = system: Escherichia coli; assay: Antibacterial activity against beta-lactamase-positive ESBL-positive Escherichia coli E446 incubated up to 7 days by agar dilution method; conditions: E446, 168 h; how it was run: as §2

Row | SMILES | MPC [3] [µg/mL] | MPC [4] [µg/mL] | MPC [8] [µg/mL] | MPC [10] [µg/mL] | MPC [12] [µg/mL] | MPC [13] [µg/mL] | MPC [14] [µg/mL] | MPC [15] [µg/mL] | MPC [16] [µg/mL] | MPC [17] [µg/mL] | MPC [18] [µg/mL] | MPC [19] [µg/mL] | MPC [22] [µg/mL] | MPC [23] [µg/mL] | MPC [25] [µg/mL] | MPC [27] [µg/mL] | further results
1 | C[C@@H](O)[C@H]1C(=O)N2C(C(=O)O)=C(SCCNC=N)C[C@H]12 [IMIPENEM ANHYDROUS] | >32 | 0.5 | 0.5 | 1 | 1 | 1 | 16 | 0.5 | 1 | 64 | 1 | 4 | 16 | >16 | 0.5 | 0.5 | MPC [1]: 1 µg/mL; MPC [2]: 128 µg/mL; MPC [5]: 64 µg/mL; MPC [6]: 64 µg/mL; MPC [7]: 16 µg/mL; MPC [9]: 32 µg/mL; MPC [11]: 32 µg/mL; MPC [20]: 64 µg/mL; MPC [21]: 1 µg/mL; MPC [24]: 1 µg/mL; MPC [26]: 32 µg/mL
2 | C[C@@H](O)[C@H]1C(=O)N2C(C(=O)O)=C(S[C@@H]3CN[C@H](C(=O)Nc4cccc(C(=O)O)c4)C3)[C@H](C)[C@H]12 | 64 | 0.03 | 1 | 0.03 | 0.125 | 0.06 | 32 | 0.03 | 0.03 | 64 | 1 | 64 | 16 | 32 | 0.03 | 0.5 | MIC [28]: 4 µg/mL (≈ 8.41 µM); MIC [29]: 8 µg/mL (≈ 16.8 µM); MIC [30]: 8 ng/mL (≈ 0.0168 µM); MIC [31]: 0.016 µg/mL (≈ 0.0336 µM); MIC [32]: 8 ng/mL (≈ 0.0168 µM); MIC [33]: 0.016 µg/mL (≈ 0.0336 µM); MIC [34]: 0.06 µg/mL (≈ 0.126 µM); MIC [35]: 8 µg/mL (≈ 16.8 µM); MIC [36]: 8 µg/mL (≈ 16.8 µM); MIC [37]: 0.06 µg/mL (≈ 0.126 µM); MIC [38]: 4 µg/mL (≈ 8.41 µM); MIC [39]: 0.016 µg/mL (≈ 0.0336 µM); MIC [40]: 8 ng/mL (≈ 0.0168 µM); MIC [41]: 0.06 µg/mL (≈ 0.126 µM); MIC [42]: 0.016 µg/mL (≈ 0.0336 µM); MIC [43]: 8 µg/mL (≈ 16.8 µM); MIC [44]: 8 ng/mL (≈ 0.0168 µM); MIC [45]: 0.125 µg/mL (≈ 0.263 µM); MIC [46]: 0.25 µg/mL (≈ 0.526 µM)
